# Assay outcomes deposited in PubChem BioAssay by several laboratories.
# Only some compounds are listed: those with a hit (about 2.2% of all), similar ones and a draw of the others.
# MEX-5 binding: C. elegans MEX-5 TCR-2 RNA binding activity | MEX-5/FITC-TCR2 RNA binding, fluorescence polarization; stronger effect = lower value | actives 0.38% (n = 300,000) | activity score (negative = inhibition of binding), % at 10 µM;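 active = inhibition past about -25% in most replicates, and total fluorescence under double the plate's negative control median, limit read from the data; inconclusive = replicates evenly split on the limit, or fluorescence at least double controls; inactive = too little inhibition in most replicates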;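 note: 0% = DMSO and -100% = 5 µM competing unlabeled TCR2 RNA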
# Target sequence (Q9XUB2 whole entry, looked up): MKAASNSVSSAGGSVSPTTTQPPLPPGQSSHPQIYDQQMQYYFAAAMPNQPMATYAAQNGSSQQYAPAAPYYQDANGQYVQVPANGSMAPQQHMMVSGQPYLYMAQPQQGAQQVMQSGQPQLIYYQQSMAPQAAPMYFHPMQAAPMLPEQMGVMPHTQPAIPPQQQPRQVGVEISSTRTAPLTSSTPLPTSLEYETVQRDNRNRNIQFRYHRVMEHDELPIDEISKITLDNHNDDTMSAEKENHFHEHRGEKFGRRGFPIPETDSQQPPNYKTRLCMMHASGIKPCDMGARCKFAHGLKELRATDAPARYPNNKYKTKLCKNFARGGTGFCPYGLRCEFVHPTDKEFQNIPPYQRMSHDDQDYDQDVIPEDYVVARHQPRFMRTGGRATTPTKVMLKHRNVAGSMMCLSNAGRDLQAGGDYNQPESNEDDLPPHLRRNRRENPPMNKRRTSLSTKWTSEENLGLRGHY
# EBV gp42 block: blocks Epstein-Barr virus glycoprotein 42 binding; inhibition, % (tested at 21.74 µM); Q1HVG2; AID 1085; actives 0.42% (n = 220,000); Fluorescence polarization binding assay, mP read-out; in the data active = inhibition above about 50%
# BCLXL inh: Bcl-xL (human) inhibition. Q07817. inhibition, % at 10.9 µM. actives 0.7% (n = 320,000). AID 2129. GST-Bcl-xL / FITC-Bim BH3 peptide fluorescence polarization;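 active = inhibition above the mean of all tested compounds plus 3 SD, cutoff set per campaign, cut at about 30% in these data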;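 note: 0% = DMSO wells and 100% = unlabeled Bim-BH3 peptide competitor; inhibitors lower millipolarization by displacing the labeled peptide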
# IMP-1 inh-1: inhibitors of Pseudomonas aeruginosa IMP-1 metallo-beta-lactamase; purified IMP-1, nitrocefin hydrolysis, epi-absorbance fluorescence; inhibition, % at 5.6 µM; actives 0.45% (n = 290,000);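 active = inhibition above the mean plus 3 SD of all compounds in the same screening run, cut at about 4.5% in these data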;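 note: 0% = IMP-1 with DMSO and 100% = DMSO wells lacking enzyme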
#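 Assay system: purified recombinant IMP-1 beta-lactamase. Input: IMP-1 0.2 nM before substrate addition. Buffer or medium: Zinc- and detergent-supplemented HEPES buffer, pH 7.1. Schedule: 25 °C, 15 min preincubation, 25 min reaction. Signal: Epi-absorbance fluorescence, 480 nm excitation, 530 nm emission. Evaluation: percent inhibition from optical density relative to buffer-blank wells.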
# VIM-2 inh: inhibitors of Pseudomonas aeruginosa VIM-2 metallo-beta-lactamase. actives 0.89% (n = 290,000). purified VIM-2, nitrocefin hydrolysis, epi-absorbance fluorescence. inhibition, % at 5.6 µM;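 active = inhibition above the mean of all tested compounds plus 3 SD, cutoff set per screening run, cut at about 7.5% in these data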;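 note: red hydrolysis product quenches plate fluorescence so inhibitors raise well fluorescence; 0% = enzyme with DMSO and 100% = DMSO without enzyme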
# GLD-1 RNA inh: GLD-1-TGE RNA interaction inhibition (C. elegans) | Q17339 | purified GLD-1 + fluorescein TGE RNA, fluorescence polarization | inhibition, % at 5.96 µM | actives 0.44% (n = 320,000) | AID 2280;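 active = percent inhibition above a per-plate cutoff, the plate mean of test compounds plus 3 SD, cut at about 30% in these data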;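 note: 0% = DMSO wells with GLD-1 and probe and 100% = wells lacking GLD-1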
# IMP-1 inh-2: blocks IMP-1 metallo-beta-lactamase in VIM-2 selectivity screen; shares compounds with VIM-2 inh; purified IMP-1, nitrocefin hydrolysis, epi-absorbance fluorescence; inhibition, % at 5.6 µM; 1,300 tested, under 10 active; call rule not given here;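 note: 0% = enzyme with vehicle and 100% = vehicle without enzyme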
# VIM-2 FRET inh: inhibits VIM-2 in FRET assay to exclude epi-absorbance artifacts | shares compounds with VIM-2 inh | purified VIM-2, CCF2 FRET substrate hydrolysis | inhibition, % at 5.6 µM | actives 23% (n = 1,300) | AID 1857;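 active = inhibition above the mean of all tested compounds plus 3 SD, cut at about 19% in these data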;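 note: 0% = VIM-2 plus DMSO and 100% = no enzyme wells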
# TEM-1 counter: selectivity counter-screen for VIM-2 inhibitors: E. coli TEM-1 inhibitors | inhibition, % at 5.6 µM | shares compounds with VIM-2 inh | AID 1866 | actives 3% (n = 1,300) | Purified TEM-1, nitrocefin hydrolysis, epi-absorbance fluorescence;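 active = inhibition above that campaign's mean inhibition plus 3 SD, cut at about 0.46% in these data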;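 note: 0% = TEM-1 with DMSO and 100% = TEM-1 with 100 µM potassium clavulanate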
# Target sequence (P62593 whole entry, looked up): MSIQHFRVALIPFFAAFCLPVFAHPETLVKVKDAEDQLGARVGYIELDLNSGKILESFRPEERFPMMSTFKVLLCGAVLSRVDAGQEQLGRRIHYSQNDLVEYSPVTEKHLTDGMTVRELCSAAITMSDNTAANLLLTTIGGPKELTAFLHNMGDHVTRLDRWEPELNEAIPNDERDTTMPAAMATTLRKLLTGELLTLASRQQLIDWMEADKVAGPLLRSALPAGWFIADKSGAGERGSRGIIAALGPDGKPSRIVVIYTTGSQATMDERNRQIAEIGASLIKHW
# VIM-2 confirm 2: confirmation of P. aeruginosa VIM-2 metallo-beta-lactamase inhibitors. shares compounds with VIM-2 inh. purified VIM-2, nitrocefin hydrolysis, epi-absorbance. inhibition, % at 5.6 µM. actives 96% (n = 1,300);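 active = inhibition of the VIM-2 beta-lactamase enzyme above about 11% from the earlier first-round screen, limit read from the data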;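 note: 0% = VIM-2 with DMSO and 100% = buffer wells without enzyme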
# Numbers without * were called inactive; ? = inconclusive; · = not tested or not shown.
SMILES,MEX-5 binding,EBV gp42 block,BCLXL inh,IMP-1 inh-1,VIM-2 inh,GLD-1 RNA inh,IMP-1 inh-2,VIM-2 FRET inh,TEM-1 counter,VIM-2 confirm 2
CC(=O)c1ccc2c(c1)c(C#N)c1ccccc1[n+]2[O-],?,·,·,2.2,24.0*,·,-2.1,2.7,2.7*,28.1*
COc1ccc2c(c1)c(=O)c(C(=O)O)c(-c1ccc3c(c1)OCO3)n2C,1.6,-4.9,6.4,-1.5,40.3*,6.5,-2.9,73.2*,-5.7,59.0*
C=CCn1c(C2CC2)n[nH]c1=S,0.3,0.4,-3.2,-2.4,15.2*,-2.7,-3.1,36.5*,-6.9,23.1*
O=[N+]([O-])c1ccccc1Nc1nc(-c2cccnc2)cs1,-6.1,·,1.5,-3.6,15.6*,2.5,-3.5,-3.2,-9.7,27.2*
COc1ccc(NS(=O)(=O)c2ccc(N3CCCCC3)c(N)c2)cc1,·,·,1.6,·,·,2.6,·,·,·,·
COc1ccc(N2CC(C(=O)OCC(=O)Nc3cccc(C)c3C)CC2=O)cc1 (stereo not drawn),-3.2,·,-1.2,-1.0,-2.2,5.9,·,·,·,·
COc1ccc(-c2cn(Cc3ccc(C(N)=O)cc3)c(-c3ccncc3)n2)cc1,·,·,2.6,·,·,8.1,·,·,·,·
O=C(OCc1c(-c2ccccc2)ncc2ccccc12)c1cccs1,·,·,·,·,·,2.8,·,·,·,·
COc1cccc2oc3ccc(C#CC4(N)CCCCC4)cc3c(=O)c12,3.1,·,-1.7,-1.3,14.7*,-2.1,-3.2,-1.6,-5.8,19.8*
Cc1ccc(N2C(=O)c3cccc4cccc(c34)C2=O)cc1,0.0,-12.8,1.4,-0.7,-5.5,-4.5,·,·,·,·
CCCC[C@@H](CN[C@H](C)CNC)NCC1CCC(C(C)(C)C)CC1 (stereo partly drawn),24.3,·,3.9,3.8,-2.5,10.6,·,·,·,·
O=C(CSc1c2c(nc3ccccc13)CCCC2)NCc1ccco1,2.9,-5.8,10.9,0.4,0.4,3.5,·,·,·,·
COc1ccccc1C(=O)NCC(=O)NCCc1ccc(Cl)cc1,-1.7,·,3.4,-1.2,0.4,4.6,·,·,·,·
COc1ccc(-c2nc(C#N)c(NCCCN(C)C)o2)cc1OC,1.6,-22.4,1.1,2.9,12.2*,-1.5,-2.3,1.2,-5.8,27.2*
Cn1c2ccccc2c(=O)c2cc(C#Cc3ccccn3)ccc21,-6.2,·,9.0,-3.0,13.8*,2.9,-2.2,-8.2,-5.2,16.6*
CN=c1scc(-c2cccs2)n1/N=C/c1ccc(O)c(O)c1O,-0.6,1.9,21.9,-1.4,-0.6,8.2,·,·,·,·
CC(=O)N1CCN(S(=O)(=O)c2ccc(C)cc2)C1c1ccc(N(C)C)cc1 (stereo not drawn),2.3,-10.4,5.6,-3.2,30.7*,-3.0,-2.8,50.9*,-3.8,37.0*
CCCCc1n[nH]c(=S)n1Cc1ccc(C)cc1,0.2,-17.2,-22.1,-0.8,23.4*,5.5,-2.5,37.3*,-3.3,25.7*
S=c1[nH]nc(-c2ccc3ccccc3n2)n1-c1ccc2c(c1)OCCO2,-1.5,-16.0,-13.4,-1.7,19.6*,-1.1,-3.5,37.7*,-6.8,21.6*
CN(C(=O)C1CCC(=O)N(CCc2ccc(Cl)cc2)C1)C1CCOCC1 (stereo not drawn),1.3,·,0.6,0.5,-0.1,-2.4,·,·,·,·
NC(=S)NN=C1c2cc(OCCN3CCOCC3)ccc2-c2ccc(OCCN3CCOCC3)cc21,-4.0,·,8.6,-2.8,59.0*,6.8,-3.5,-3.0,-10.6,70.8*
CC(=O)Cn1cnc2c(sc3nc(C)cc(C)c32)c1=O,-0.6,-8.1,4.5,-2.5,14.1*,3.2,-3.0,-1.7,-5.3,16.8*
Cc1ccc(-c2n[nH]c(=S)n2Cc2ccccc2)cc1,0.4,-18.4,-3.5,-0.1,12.4*,0.9,-3.4,29.2*,-9.9,16.1*
CCN1CCN(c2ccc(NC(=O)c3cccc(N4CCCC4=O)c3)cc2)CC1,-0.8,·,1.4,-1.8,16.8*,3.6,-2.9,-2.6,-4.1,22.2*
COc1ccc(/C=C2\SC(=S)N(CCCC(=O)N3CCN(C)CC3)C2=O)cc1,-1.5,·,3.6,-0.1,15.5*,1.3,-2.1,0.3,-6.8,26.6*
SMILES,MEX-5 binding,EBV gp42 block,BCLXL inh,IMP-1 inh-1,VIM-2 inh,GLD-1 RNA inh,IMP-1 inh-2,VIM-2 FRET inh,TEM-1 counter,VIM-2 confirm 2
Cc1c(OCC(=O)N2CCC(C(N)=O)CC2)ccc2c3c(c(=O)oc12)CCCC3,-1.1,·,5.3,-0.9,12.4*,1.3,-3.0,-2.8,-14.7,18.6*
O=C(Nc1ccc(S(=O)(=O)N2CCOCC2)cc1)c1ccccc1Br,1.5,·,2.4,-1.1,-0.3,1.7,·,·,·,·
COc1ccccc1CSc1nc2c(c(=O)n(C)c(=O)n2C)n1C,-2.8,·,·,-3.0,0.5,·,·,·,·,·
Cc1ccc(C(=O)Nc2ccc(N3CCN(C)CC3)cc2)cc1C,-0.3,·,2.6,-2.1,15.7*,-13.1,-3.2,1.4,-6.4,28.6*
Cc1ccc(C(=O)/C=C/c2ccc(-c3ccc(C)cc3)o2)cc1,-0.9,-18.6,-5.6,-1.3,-1.2,-5.5,·,·,·,·
COCCNC(=O)Cn1ccc2cc(S(=O)(=O)N3CCCCCC3)ccc21,0.6,·,-2.3,0.1,-0.8,6.8,·,·,·,·
COc1cccc(CN2CC(C(=O)NCCN3CCOCC3)CCC2=O)c1 (stereo not drawn),-1.2,·,3.4,-4.6,-2.6,4.0,·,·,·,·
C/C(=N\NC(=S)NC(C)C)c1ccccc1,-1.2,0.5,-2.3,-2.4,-1.9,-1.6,·,·,·,·
O=C(c1cc(S(=O)(=O)N2CCOCC2)ccc1Cl)N1CCCCC1CO (stereo not drawn),·,·,·,·,·,6.8,·,·,·,·
CCCOC(=O)Cn1cnc2scc(-c3ccc(OC)cc3)c2c1=O,-3.7,·,3.8,-2.0,2.9,2.4,·,·,·,·
COc1ccc(NS(=O)(=O)c2cccc(C(=O)NCc3ccccc3CN3CCCC3)c2)cc1,·,·,1.8,·,·,2.4,·,·,·,·
CCN(CC)CCNC(=O)c1ccc2c(c1NCCO)C(=O)c1ccccc1C2=O,-17.4,11.2,16.2,-0.7,13.8*,16.6,-4.5,2.3,-7.9,20.2*
CCOC(=O)N1CCN(Cc2nc3cc([N+](=O)[O-])ccc3n2C)CC1,-2.6,·,3.4,-4.0,-1.3,-0.4,·,·,·,·
Cc1ccc(C)c(CSc2ccc3nnc(-c4ccccn4)n3n2)c1,0.4,-18.6,0.4,-2.9,13.7*,-2.5,-3.4,-3.0,-7.7,24.8*
C=CCNc1nc(N)c([N+](=O)[O-])c(Nc2ccccc2OC)n1,1.2,·,1.4,-4.6,3.1,4.5,·,·,·,·
CN(C)/C=C1/C=C(c2ccccc2)OC1=O,0.4,-2.1,-4.1,-8.0,-0.1,-0.5,·,·,·,·
